Screens (PubChem)
Tcruzi prolif – T. cruzi proliferation inhibition | 77,000 compounds, 5.9% hits | T. cruzi beta-gal in NIH3T3, GalScreen luminescence, 90 h | AID 624255 | inhibition, % at 8.34 µM;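 active means mean inhibition above about 93%, with at least 55% of replicates each passing it, limit read from the data, passing the limit was not always enough; inconclusive means only one of those two conditions holds; inactive means neither condition holds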
IDH1 R132H inh – IDH1 R132H (human) inhibition; O75874; IDH1 R132H reductase, diaphorase/resazurin fluorescence, 60 min; inhibition, % at 10 µM; 70,000 compounds, 0.18% hits; AID 624101; in the data active means inhibition above about 34%; inconclusive means no clear call, values can overlap the other calls; inactive means below about 11%;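 further: 0% = DMSO and 100% = no enzyme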
Pf Dd2 growth – P. falciparum Dd2 growth inhibition | 94,000 compounds, 2.3% hits | SYBR Green, 72 h; stronger effect = lower value | activity change, % at 10 µM; in the data active means activity change below about -80%; inconclusive means no clear call, values can overlap the other calls
KDM4C inh – inhibitors of human demethylase GASC-1 KDM4C. GST-KDM4C 2-372, H3K9me3 peptide, LANCE TR-FRET. AID 720574. inhibition, % at 12.5 µM. 96,000 compounds, 0.15% hits. Q9H3R0;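 active means mean replicate inhibition above about 25%, with at least 55% of replicates also reaching it, limit read from the data, passing the limit was not always enough; inconclusive means only one of those two conditions met; inactive means neither condition met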
Target sequence (Q9H3R0 2-372 limits assumed): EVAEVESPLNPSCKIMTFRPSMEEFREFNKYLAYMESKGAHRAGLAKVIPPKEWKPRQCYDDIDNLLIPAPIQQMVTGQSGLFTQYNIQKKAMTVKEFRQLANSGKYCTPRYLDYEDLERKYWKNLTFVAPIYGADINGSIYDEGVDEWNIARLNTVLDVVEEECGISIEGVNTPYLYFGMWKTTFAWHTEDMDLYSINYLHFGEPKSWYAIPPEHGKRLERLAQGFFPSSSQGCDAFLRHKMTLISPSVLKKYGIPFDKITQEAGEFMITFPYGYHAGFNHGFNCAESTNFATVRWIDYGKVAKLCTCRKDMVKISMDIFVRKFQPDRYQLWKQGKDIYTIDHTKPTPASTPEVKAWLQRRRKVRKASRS
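System: N-terminal GST-fused human GASC-1 (KDM4C) fragment, residues 2-372 / Amount: 10 nM GST-KDM4C in enzyme reaction / Also added: H3K9me3 peptide with Fe(II)/2OG / Times: 30 min demethylation and 1 h detection at room temperature / Signal: LANCE TR-FRET / Read-out basis: Fall in 671/618 emission ratio as inhibition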
The depositor's hits bear a star; u = inconclusive; x = no result shown; ! = not confirmed by another sample. Rows were chosen to be rich in hits. Some 5.9% of all compounds tested hit in one or more screens of this group.

SMILES	Tcruzi prolif	IDH1 R132H inh	Pf Dd2 growth	KDM4C inh
COc1cccc(S(=O)(=O)N2CCCCN3[C@H](C2)[C@@H](c2ccc(C#CCC(C)C)cc2)[C@@H]3CO)c1	90.1	x	-19.2	1.4
COc1ccc(NC(=O)Nc2ccc3c(c2)C(=O)N([C@@H](C)CO)C[C@@H](C)[C@@H](CN(C)Cc2ccc4c(c2)OCO4)OCCCC[C@@H](C)O3)cc1	85.3	3.7	-83.0*	1.5
C[C@@H]1CCCCO[C@H](CN(C)Cc2ccc(Cl)c(Cl)c2)[C@@H](C)CN([C@@H](C)CO)C(=O)c2cc(NC(=O)C3CCCCC3)ccc2O1	90.2	x	-91.3*	-1.4
COc1ccc(CN(C)C[C@@H]2Oc3c(NC(=O)CCCCCC(=O)Nc4ccccc4N)cccc3C(=O)N([C@H](C)CO)C[C@H]2C)cc1	x	x	-89.9*	0.3
COc1ccccc1CNC(=O)C[C@@H]1C[C@H]2c3cc(NC(=O)Nc4ccc(C(F)(F)F)cc4)ccc3O[C@H]2[C@H](CO)O1	87.5	-0.1	-53.4	-1.2
COc1ccccc1NC(=O)N(C)C[C@@H]1OCc2ccccc2-c2ccccc2C(=O)N([C@@H](C)CO)C[C@H]1C	43.7	x	-85.6*	3.5
Cc1c(Br)c(C(F)(F)F)nn1CC(=O)Nc1cc(Oc2cccnc2)cc([N+](=O)[O-])c1	x	-0.6	x	x
COc1ccc(S(=O)(=O)N(C)C[C@H]2OCc3ccccc3-c3c(n(C)c4ccccc34)C(=O)N([C@@H](C)CO)C[C@H]2C)cc1	83.2	-0.1	-82.7*	-1.1
Cc1ccc(NC(=O)COc2ccc(Cl)cc2C)c([N+](=O)[O-])c1	x	-0.1	x	x
N#CCCN(Cc1ccccc1)C(=O)c1ccccc1[N+](=O)[O-]	x	0.3	x	x
Cc1cccc(-c2nc3cc(NC(=O)COc4ccc([N+](=O)[O-])cc4)ccc3o2)c1	x	0.1	x	x
Cc1ccc(S(=O)(=O)N(C)C[C@H]2Oc3ccc(NC(=O)Cc4cn(C)c5ccccc45)cc3C(=O)N([C@H](C)CO)C[C@@H]2C)cc1	25.7	x	-83.4*	-2.7
C[C@H]1CN([C@@H](C)CO)C(=O)c2cccc(NS(=O)(=O)c3ccc(F)cc3)c2O[C@H]1CN(C)Cc1ccc(C(=O)Nc2ccccc2N)cc1	x	x	-88.5*	0.6
COc1ccc(C(C)(C)C)cc1S(=O)(=O)NC1CC(C)(C)NC(C)(C)C1	x	0.5	x	x
C[C@H]1C(=O)N2c3ccccc3[C@@]3(O)C[C@@H]4C(=O)N[C@@](C)(c5nc6ccccc6c(=O)n54)N1[C@@H]23	x	-0.5	x	x
O=C(Nc1ccccc1Cl)N1C[C@H]2[C@@H](c3ccccc31)[C@@H](CO)N2Cc1ccccc1	72.8	x	1.6	-1.3
C[C@H](CO)N1C[C@H](C)[C@@H](CN(C)C(=O)CCN2CCCCC2)Oc2ncc(C#Cc3ccccc3)cc2C1=O	29.2	-3.2	-66.3	0.5
C[C@H](CO)N1C[C@H](C)[C@@H](CN(C)C(=O)Nc2cccc3ccccc23)Oc2ccc(NC(=O)Nc3ccc4c(c3)OCO4)cc2CC1=O	-10.3	-0.2	-81.9*	-0.3
CN(C)C(=O)c1cccc(-c2ccc3c(c2)[C@H]2[C@H](CCN2C(=O)c2ccc4c(c2)OCO4)[C@H](CO)N3)c1	63.7	x	-13.9	0.5
N#Cc1cccc(-c2ccc(C3[C@@H]4CN(S(=O)(=O)Cc5ccccc5)C[C@H]3N4)cc2)c1 (stereo not given in full)	x	x	-26.7	-2.1
COc1cccc(NC(=O)N2[C@@H](CO)[C@@H](c3ccccc3)[C@@H]2CNC(C)C)c1	74.5	x	-89.3*	2.5
CN(C)c1ccc2c(c1)[C@@H]1C[C@@H](CC(=O)NCC3CC3)O[C@@H](CO)[C@@H]1O2	53.9	-11.7	4.0	31.9*
COc1cc2nc(CCN3C(=O)c4ccccc4C3=O)oc(=O)c2cc1OC	x	-0.4	x	x
OC[C@@H]1[C@@H](c2ccc(-c3ccccc3F)cc2)[C@@H]2CN(Cc3cccnc3)CCCCN12	85.5	x	-13.3	5.2
O=C(Nc1ccccc1)N1CCCCN2[C@H](CO)[C@H](c3ccc(C#CC4CC4)cc3)[C@@H]2C1	76.2	x	-4.5	-0.2
SMILES	Tcruzi prolif	IDH1 R132H inh	Pf Dd2 growth	KDM4C inh
COc1ccc(F)cc1S(=O)(=O)NCc1cccnc1	x	-0.1	x	x
CCc1nc(SCC(=O)Nc2ccc(Br)cc2)n[nH]1	x	0.1	x	x
C[C@H]1CN([C@@H](C)CO)S(=O)(=O)c2ccc(Br)cc2O[C@H]1CN(C)Cc1ccccc1F	x	x	-3.8	0.9
O=C(COc1ccc(C2CCCCC2)cc1)Nc1cccc(-c2nc3ncccc3o2)c1	x	0.0	x	x
Cc1ccc(S(=O)(=O)Nc2ccc3c(c2)C(=O)N([C@@H](C)CO)C[C@H](C)[C@@H](CN(C)C(=O)Nc2ccc(C(F)(F)F)cc2)OCCCC[C@H](C)O3)cc1	94.4	6.7	-81.6*	-0.9
C[C@H]1CN([C@@H](C)CO)S(=O)(=O)c2ccc(/C=C/c3ccccc3)cc2O[C@H]1CN(C)C(=O)c1ccccc1	125.1*	-8.7	u	-2.2
C[C@@H]1CCCCO[C@H](CN(C)C(=O)CCC(F)(F)F)[C@H](C)CN([C@@H](C)CO)C(=O)c2cc(NS(=O)(=O)c3ccccc3)ccc2O1	47.3	91.4*	-27.6	-2.3
C[C@@H]1CCCCO[C@H](CN(C)Cc2ccc(C(=O)Nc3ccccc3N)cc2)[C@@H](C)CN([C@H](C)CO)C(=O)c2cc(NS(=O)(=O)c3ccc(Cl)cc3)ccc2O1	88.7	x	-82.3*	10.2
C[C@H](CO)N1C[C@H](C)[C@H](CN(C)Cc2cccc(C(F)(F)F)c2)OCc2ccccc2-c2c(n(C)c3ccccc23)C1=O	x	x	-82.9*	x
COc1ccc(-n2c(CCn3c4ccccc4c4ccccc43)n[nH]c2=S)cc1	x	-0.7	x	x
C[C@@H]1CN([C@H](C)CO)S(=O)(=O)c2ccc(C#CCN(C)C)cc2O[C@H]1CN(C)C(=O)c1ccccc1F	93.1	-0.2	-43.1	1.2
COc1ccc(-c2ccccc2[C@H]2[C@@H](C#N)N(C(=O)NC3CCCCC3)[C@H]2CO)cc1	x	x	-89.8*	-1.0
CCOc1ccc(-n2c(SCC(=O)Nc3ccc(Cl)cc3)nc3ccccc3c2=O)cc1	x	-0.1	x	x
COc1ccc2c3c([nH]c2c1)[C@@H](CO)N(C(=O)c1cccc(F)c1)CC31CCN(C(=O)c2ccccc2)CC1	x	x	-88.1*	-0.7
COc1cccc(S(=O)(=O)N2CCCCN3[C@@H](CO)[C@@H](c4ccc(C5=CCCCC5)cc4)[C@@H]3C2)c1	72.8	x	-84.4*	0.3
N#Cc1cccc(-c2ccc(C3[C@@H]4CN(C(=O)Nc5ccc(C(F)(F)F)cc5)C[C@H]3N4)cc2)c1 (stereo not given in full)	x	x	-84.5*!	-3.7
CC1CCC2(C)C(C(=O)O)=CCCC2C1(C)CCC1=CC(O)OC1=O (stereo not given)	x	0.3	x	x
N#C[C@@H]1[C@H](c2ccccc2-c2ccc(F)cc2)[C@H](CO)N1C(=O)NC1CCCC1	x	x	-91.7*	-0.2
O=C(Nc1ccc(F)cc1)N1CCCCN2[C@H](CO)[C@@H](c3ccc(C#Cc4ccccc4)cc3)[C@@H]2C1	73.1	x	-30.1	-3.1
COc1ccc(C#Cc2ccc([C@@H]3[C@H]4CN(C(=O)Nc5cccc(F)c5)CCCCN4[C@H]3CO)cc2)cc1	67.6	x	-50.6	-1.5
